Converted amounts (≈) assume the structure as drawn.
Columns and labels:
Clavispora lusitaniae [1] = assay: Antifungal activity against Candida lusitaniae 2446/I after 24 hrs by microdilution method; type: functional
Outline: (§1)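 Yeasts held on Sabouraud dextrose agar. MIC by NCCLS M27-A broth microdilution in RPMI 1640 with L-glutamine, buffered with 0.165 M MOPS to pH 7.0. Compounds in DMSO (≤2% final), twofold dilutions 500–0.48. Final inoculum 5 × 10³ ± 0.2 cfu mL⁻¹. Incubated at 35 °C; absorbance at 540 nm read at 24 and 48 h. MIC is 80% growth inhibition versus control; run twice in duplicate.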

Candida albicans [2] = assay: Antifungal activity against Candida albicans ATCC 90028 after 48 hrs by microdilution method; type: functional; conditions: ATCC 90028, 48 h; outline: as §1
L1210 = assay: Cytostatic activity against mouse L1210 cells after 72 hrs by XTT assay; type: functional, cell-based; conditions: l1210
Outline: (§2)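 Leukemia cells (L1210 ATCC CCL 219, CCRF-CEM ATCC CCL 119, HL-60 ATCC CCL 240) grown in 24-well plates in RPMI 1640 with fetal calf serum. Growth assessed 72 h after drug addition. Viability measured by XTT spectrophotometric assay; potency given as IC50.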

Pichia kudriavzevii [3] = assay: Antifungal activity against Candida krusei E28 after 24 hrs by microdilution method; type: functional; conditions: E28, 24 h; outline: as §1
Pichia kudriavzevii [4] = assay: Antifungal activity against Candida krusei E28 after 48 hrs by microdilution method; type: functional; conditions: E28, 48 h; outline: as §1
Candida albicans [5] = assay: Antifungal activity against Candida albicans ATCC 44859 after 48 hrs by microdilution method; type: functional; conditions: ATCC 44859, 48 h; outline: as §1
HeLa S3 = assay: Cytostatic activity against human HeLaS3 cells after 48 hrs by XTT assay
Lichtheimia corymbifera [6] = assay: Antifungal activity against Absidia corymbifera 272 after 24 hrs by microdilution method; type: functional; conditions: Lichtheimia corymbifera, 272, 24 h
Outline: (§3)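 Filamentous strains held on Sabouraud dextrose agar. NCCLS M27-A broth microdilution in RPMI 1640 with L-glutamine and 0.165 M MOPS, pH 7.0. DMSO diluent ≤2% final; twofold dilutions 500–0.48. Inoculum 5 × 10³ ± 0.2 cfu mL⁻¹ final.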

Nakaseomyces glabratus [7] = assay: Antifungal activity against Candida glabrata 20/I after 48 hrs by microdilution method; type: functional; outline: as §1
[8] = system: Trichophyton mentagrophytes; assay: Antifungal activity against Trichophyton mentagrophytes 445 after 72 hrs by microdilution method; type: functional; conditions: Trichophyton mentagrophytes, 445, 72 h
Outline: (§4)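 Dermatophyte held on Sabouraud dextrose agar. M27-A microdilution in MOPS-buffered (0.165 M, pH 7.0) RPMI 1640 with L-glutamine. DMSO ≤2% final; twofold dilutions 500–0.48. Inoculum 5 × 10³ ± 0.2 cfu mL⁻¹ final. Incubated at 35 °C; MIC read visually at 72 and 120 h as 80% inhibition of control growth; determined twice in duplicate.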

Candida tropicalis [9] = assay: Antifungal activity against Candida tropicalis 156 after 24 hrs by microdilution method; type: functional; conditions: Candida tropicalis, 156, 24 h; outline: as §1
Pichia kudriavzevii [10] = assay: Antifungal activity against Candida krusei ATCC 6258 after 48 hrs by microdilution method; type: functional; conditions: ATCC 6258, 48 h; outline: as §1
Aspergillus fumigatus [11] = assay: Antifungal activity against Aspergillus fumigatus 231 after 48 hrs by microdilution method; type: functional; conditions: Aspergillus fumigatus, 231, 48 h; outline: as §3
Trichosporon beigelii [12] = assay: Antifungal activity against Trichosporon beigelii 1188 after 48 hrs by microdilution method; type: functional; conditions: Trichosporon beigelii, 1188, 48 h; outline: as §1
Candida tropicalis [13] = assay: Antifungal activity against Candida tropicalis 156 after 48 hrs by microdilution method; type: functional; conditions: Candida tropicalis, 156, 48 h; outline: as §1
Nakaseomyces glabratus [14] = assay: Antifungal activity against Candida glabrata 20/I after 24 hrs by microdilution method; type: functional; outline: as §1
Lichtheimia corymbifera [15] = assay: Antifungal activity against Absidia corymbifera 272 after 48 hrs by microdilution method; type: functional; conditions: Lichtheimia corymbifera, 272, 48 h; outline: as §3
Trichosporon beigelii [16] = assay: Antifungal activity against Trichosporon beigelii 1188 after 24 hrs by microdilution method; type: functional; conditions: Trichosporon beigelii, 1188, 24 h; outline: as §1
Pichia kudriavzevii [17] = assay: Antifungal activity against Candida krusei ATCC 6258 after 24 hrs by microdilution method; type: functional; conditions: ATCC 6258, 24 h; outline: as §1
Candida parapsilosis [18] = assay: Antifungal activity against Candida parapsilosis ATCC 22019 after 48 hrs by microdilution method; type: functional; conditions: Lodderomyces parapsilosis, ATCC 22019, 48 h; outline: as §1
Candida albicans [19] = assay: Antifungal activity against Candida albicans ATCC 90028 after 24 hrs by microdilution method; type: functional; conditions: ATCC 90028, 24 h; outline: as §1
HL-60 = assay: Cytostatic activity against human HL60 cells after 72 hrs by XTT assay; type: functional, cell-based; conditions: hl-60; outline: as §2
Clavispora lusitaniae [20] = assay: Antifungal activity against Candida lusitaniae 2446/I after 48 hrs by microdilution method; type: functional; outline: as §1
Candida parapsilosis [21] = assay: Antifungal activity against Candida parapsilosis ATCC 22019 after 24 hrs by microdilution method; type: functional; conditions: Lodderomyces parapsilosis, ATCC 22019, 24 h; outline: as §1
[22] = system: Trichophyton mentagrophytes; assay: Antifungal activity against Trichophyton mentagrophytes 445 after 120 hrs by microdilution method; type: functional; conditions: Trichophyton mentagrophytes, 445, 120 h; outline: as §4
Candida albicans [23] = assay: Antifungal activity against Candida albicans ATCC 44859 after 24 hrs by microdilution method; type: functional; conditions: ATCC 44859, 24 h; outline: as §1
CCRF-CEM = assay: Cytostatic activity against human CCRF-CEM cells after 72 hrs by XTT assay; type: functional, cell-based; outline: as §2
Aspergillus fumigatus [24] = assay: Antifungal activity against Aspergillus fumigatus 231 after 24 hrs by microdilution method; type: functional; conditions: Aspergillus fumigatus, 231, 24 h; outline: as §3
[25] = Chemical stability in tetrahydrofuran solution at 4.7 mg after 24 hrs in room temperature by HPLC analysis; type: physicochemical
[26] = Chemical stability in DMSO solution at 4.7 mg after 24 hrs in room temperature by HPLC analysis; type: physicochemical

In the case of CCOCC1C=C(c2ccc(Br)cc2)C(=O)O1 (configuration not stated), the MIC80 (Clavispora lusitaniae [1]) is reported as 125 µM (≈ 37.1 µg/mL), the MIC80 (Candida albicans [2]) is reported as 125 µM (≈ 37.1 µg/mL) and the IC50 (L1210) is reported as “Not Active”. It also gave an MIC80 (Pichia kudriavzevii [3]) of 250 µM (≈ 74.3 µg/mL), an MIC80 (Pichia kudriavzevii [4]) of 250 µM (≈ 74.3 µg/mL) and an MIC80 (Candida albicans [5]) of 62.5 µM (≈ 18.6 µg/mL). For the same molecule, the IC50 (HeLa S3; Homo sapiens, HeLa S3, 48 h, read-out: IC50) was 1.94 µM, the MIC80 (Lichtheimia corymbifera [6]) was 125 µM (≈ 37.1 µg/mL) and the MIC80 (Nakaseomyces glabratus [7]) was 62.5 µM (≈ 18.6 µg/mL). It also gave an MIC80 [8] of 15.6 µM (≈ 4.64 µg/mL), an MIC80 (Candida tropicalis [9]) of 250 µM (≈ 74.3 µg/mL) and an MIC80 (Pichia kudriavzevii [10]) of 250 µM (≈ 74.3 µg/mL). For the same molecule, the MIC80 (Aspergillus fumigatus [11]) was 125 µM (≈ 37.1 µg/mL), the MIC80 (Trichosporon beigelii [12]) was 250 µM (≈ 74.3 µg/mL) and the MIC80 (Candida tropicalis [13]) was 250 µM (≈ 74.3 µg/mL). It also gave an MIC80 (Nakaseomyces glabratus [14]) of 62.5 µM (≈ 18.6 µg/mL), an MIC80 (Lichtheimia corymbifera [15]) of 125 µM (≈ 37.1 µg/mL) and an MIC80 (Trichosporon beigelii [16]) of 125 µM (≈ 37.1 µg/mL). It also gave an MIC80 (Pichia kudriavzevii [17]) of 250 µM (≈ 74.3 µg/mL), an MIC80 (Candida parapsilosis [18]) of 250 µM (≈ 74.3 µg/mL) and an MIC80 (Candida albicans [19]) of 125 µM (≈ 37.1 µg/mL). For the same molecule, the IC50 (HL-60) was “Not Active”, the MIC80 (Clavispora lusitaniae [20]) was 250 µM (≈ 74.3 µg/mL) and the MIC80 (Candida parapsilosis [21]) was 125 µM (≈ 37.1 µg/mL). For the same molecule, the MIC80 [22] was 15.6 µM (≈ 4.64 µg/mL), the MIC80 (Candida albicans [23]) was 31.2 µM (≈ 9.29 µg/mL) and the IC50 (CCRF-CEM; Homo sapiens, CCRF-CEM, 72 h, read-out: IC50) was 9.82 µM. It also gave an MIC80 (Aspergillus fumigatus [24]) of 62.5 µM (≈ 18.6 µg/mL).
In the case of CC(=O)OCC1C=C(c2ccc(Br)cc2)C(=O)O1 (configuration not stated), the MIC80 (Clavispora lusitaniae [1]) is reported as 3.9 µM (≈ 1.21 µg/mL), the MIC80 (Candida albicans [2]) is reported as 3.9 µM (≈ 1.21 µg/mL) and the Stability [25] is reported as “Stable”. It also gave an MIC80 (Pichia kudriavzevii [3]) of 7.81 µM (≈ 2.43 µg/mL), an MIC80 (Pichia kudriavzevii [4]) of 7.81 µM (≈ 2.43 µg/mL) and an MIC80 (Candida albicans [5]) of 1.95 µM (≈ 0.607 µg/mL). It also gave an MIC80 (Lichtheimia corymbifera [6]) of 7.81 µM (≈ 2.43 µg/mL), an MIC80 (Nakaseomyces glabratus [7]) of 1.95 µM (≈ 0.607 µg/mL) and an MIC80 [8] of 1.95 µM (≈ 0.607 µg/mL). The MIC80 (Candida tropicalis [9]) was 7.81 µM (≈ 2.43 µg/mL), the Stability [26] was under 3 h and the MIC80 (Pichia kudriavzevii [10]) was 7.81 µM (≈ 2.43 µg/mL). For the same molecule, the MIC80 (Aspergillus fumigatus [11]) was 3.91 µM (≈ 1.22 µg/mL), the MIC80 (Trichosporon beigelii [12]) was 7.81 µM (≈ 2.43 µg/mL) and the MIC80 (Candida tropicalis [13]) was 7.81 µM (≈ 2.43 µg/mL). For the same molecule, the MIC80 (Nakaseomyces glabratus [14]) was 1.95 µM (≈ 0.607 µg/mL), the MIC80 (Lichtheimia corymbifera [15]) was 15.6 µM (≈ 4.86 µg/mL) and the MIC80 (Trichosporon beigelii [16]) was 7.81 µM (≈ 2.43 µg/mL). The MIC80 (Pichia kudriavzevii [17]) was 3.9 µM (≈ 1.21 µg/mL), the MIC80 (Candida parapsilosis [18]) was 15.6 µM (≈ 4.86 µg/mL) and the MIC80 (Candida albicans [19]) was 3.9 µM (≈ 1.21 µg/mL). The MIC80 (Clavispora lusitaniae [20]) was 7.81 µM (≈ 2.43 µg/mL), the MIC80 (Candida parapsilosis [21]) was 3.9 µM (≈ 1.21 µg/mL) and the MIC80 [22] was 3.9 µM (≈ 1.21 µg/mL). For the same molecule, the MIC80 (Candida albicans [23]) was 0.49 µM (≈ 0.152 µg/mL) and the MIC80 (Aspergillus fumigatus [24]) was 0.98 µM (≈ 0.305 µg/mL).
With O=C1O/C(=C\c2ccccc2)C=C1c1ccc(Br)cc1 the MIC80 (Clavispora lusitaniae [1]) was over 125 µM, the MIC80 (Candida albicans [2]) was over 125 µM and the IC50 (L1210) was “Not Active”. It also gave an MIC80 (Pichia kudriavzevii [3]) of over 125 µM, an MIC80 (Pichia kudriavzevii [4]) of over 125 µM and an MIC80 (Candida albicans [5]) of over 125 µM. The IC50 (HeLa S3; hela s3) was “Not Active”, the MIC80 (Lichtheimia corymbifera [6]) was over 125 µM and the MIC80 (Nakaseomyces glabratus [7]) was over 125 µM. For the same molecule, the MIC80 [8] was over 125 µM, the MIC80 (Candida tropicalis [9]) was over 125 µM and the MIC80 (Pichia kudriavzevii [10]) was over 125 µM. The MIC80 (Aspergillus fumigatus [11]) was over 125 µM, the MIC80 (Trichosporon beigelii [12]) was over 125 µM and the MIC80 (Candida tropicalis [13]) was over 125 µM. The MIC80 (Nakaseomyces glabratus [14]) was over 125 µM, the MIC80 (Lichtheimia corymbifera [15]) was over 125 µM and the MIC80 (Trichosporon beigelii [16]) was over 125 µM. It also gave an MIC80 (Pichia kudriavzevii [17]) of over 125 µM, an MIC80 (Candida parapsilosis [18]) of over 125 µM and an MIC80 (Candida albicans [19]) of over 125 µM. For the same molecule, the IC50 (HL-60) was “Not Active”, the MIC80 (Clavispora lusitaniae [20]) was over 125 µM and the MIC80 (Candida parapsilosis [21]) was over 125 µM. The MIC80 [22] was over 125 µM, the MIC80 (Candida albicans [23]) was over 125 µM and the IC50 (CCRF-CEM; ccrf-cem) was “Not Active”. The MIC80 (Aspergillus fumigatus [24]) was over 125 µM.
